# Most compounds without a hit are left out; they make up all but 1.3% or so of the library.
# proCasp7 act: procaspase-7 activators, primary screen, counter-screen for procaspase-3 activator project, biochemical, absorbance, HTS, human; recombinant procaspase-7, Ac-DEVD-pNA absorbance 405 nm; D23A/D198A/D206A triple mutant, cannot self-cleave; scale: DMSO 0, 5 µM enzyme 100; activation, % at 8.5 µM; 0.093% of 330,000 active; AID 463210, 2010;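 active means percent activation above the screen-wide mean plus 3 SD, cut at about 25% in these data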
#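 buffer or medium = Zinc-free HEPES/NaCl buffer, pH 7.4 | material = Procaspase-7 triple mutant (PC-7 D3A) | input = 2 µM procaspase-7 mutant as dispensed | signal = Epi-absorbance of released pNA at 405 nm, two timepoints | timing = 1 h preincubation, 2 h reaction | replicates = singlicate compound testing | evaluation = % activation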
# proCasp3 act: activators of human procaspase-3 D3A mutant, primary screen, biochemical, absorbance, PC-3 D3A mutant, single concentration | recombinant procaspase-3 D3A, Ac-DEVD-pNA absorbance 405 nm | activation, % at 8.5 µM | 0.11% of 330,000 active;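 active means activation above the mean of all tested compounds plus 3 SD, cut at about 21% in these data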;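 further: 0% = DMSO alone and 100% = DMSO wells spiked with extra 5 µM PC-3 D3A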
# Target sequence (P42574 whole entry D9A/D28A/D175A): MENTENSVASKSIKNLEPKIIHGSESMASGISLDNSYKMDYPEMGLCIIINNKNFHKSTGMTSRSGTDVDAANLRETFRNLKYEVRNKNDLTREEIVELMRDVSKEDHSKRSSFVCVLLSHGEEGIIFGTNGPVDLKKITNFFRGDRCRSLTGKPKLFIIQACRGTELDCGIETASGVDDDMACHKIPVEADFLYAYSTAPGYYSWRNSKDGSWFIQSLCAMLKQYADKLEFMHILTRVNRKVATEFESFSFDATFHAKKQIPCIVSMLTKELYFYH
#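 Assay system – Procaspase-3 D3A mutant · Benchmarks – DMSO low control, extra-enzyme high control · Technique – 405 nm absorbance of p-nitroaniline, reads at 0 and 120 min · Doses – 8.5 µM nominal · Measure – % activation between DMSO and enzyme-spiked controls · Also added – Ac-DEVD-pNA chromogenic peptide substrate · Schedule – 1 h compound preincubation, 2 h substrate hydrolysis at 25 °C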
# JMJD2C inh: inhibitors of GASC-1 histone demethylase, primary screen, biochemical, fluorescence, DELFIA europium | 0.069% of 330,000 active | GST-JMJD2C(1-420) H3K9me3 demethylation | AID 2099, 2009 | inhibition, % at 2.35 µM;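 active means more than half of a compound's replicate wells show inhibition beyond 50%, single wells judged on their own value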;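 further: signal counts dimethyl H3K9 product captured on neutravidin plate; 0% = median of DMSO wells and 100% = 0.3 times that DMSO median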
# GRK2 inh: compounds blocking aptamer binding on GRK2 – biochemical, human GRK2, bead flow cytometry, HTS, primary screen. FAM-aptamer displacement from GRK2. Beta-adrenergic receptor kinase 1 (Homo sapiens), P25098. inhibition of aptamer binding, % at 10 µM. 0.59% of 330,000 active;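 active means inhibition of aptamer binding above 40%, roughly 3 SD of noise, on plates passing a quality check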;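 further: median bead fluorescence of bound FAM aptamer so fluorescent compounds give negative values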
# VLA-4 inh: inhibition in human VLA-4 binding assay, primary screen, VLA-4 allosteric modulator project, MLPCN library, flow cytometry, VLA-4 expressing cells; Integrin alpha-4 (Homo sapiens), P13612; ligand binding flow cytometry; inhibition, % (about 7 µM as worked out from the volumes in the protocol); 0.2% of 330,000 active; AID 2557, 2010; in the data active means inhibition above about 50%
# Lipid droplet: inhibitors of hepatocyte lipid droplet formation, primary screen, imaging, high-throughput imaging, BODIPY stain; inhibition, % at 6.5 µM; 0.4% of 240,000 active; AML12 mouse hepatocytes, oleate lipid droplets; AID 1656, 2009;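 active means lipid droplet intensity inhibited by at least 50%, with more than 500 cells counted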
#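 Assay system: AML12 hepatocytes (mouse); Probe or stimulus: oleic acid at 100 µM to induce lipid droplet formation; Dosing: compound at 6.5 µM only; Schedule: compound with oleate, overnight; Detection: fluorescence imaging, 20x objective, two fields per well; Measure: % inhibition of lipid droplet signal.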
# Lipid drop inh: hepatocyte lipid droplet accumulation inhibitors, confirmation, imaging, AML12 mouse hepatocytes, single concentration, high-content; shares compounds with Lipid droplet; BODIPY lipid droplet imaging; droplets induced with 100 µM oleic acid; inhibition, % at 5.2 µM; 65% of 870 active;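 active means inhibition of lipid droplet metric at least 50%, with more than 300 cells in each of four replicates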;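 further: plate controls were DMSO with oleic acid for no effect and 5 µM Triacsin-C for full effect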
# AML12 tox img: AML12 hepatocyte cytotoxicity, counter-screen for hepatic lipid droplet formation project, imaging, DAPI nuclear morphology imaging. 3% of 870 active. shares compounds with Lipid droplet. z-score at 5 µM. AML12 mouse hepatocytes; active compounds read high; cells fed 100 µM oleate overnight. AID 463200, 2010; in the data active means z-score above about 6.3;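 further: compound exposure lasted overnight at 37 °C before fixation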
# AML12 tox conf: AML12 hepatocyte cytotoxicity, confirmation, cytotoxicity control for hepatic lipid droplet formation project, cell-based, single concentration; AID 463219, 2010; shares compounds with Lipid droplet; cytotoxicity, % at 50 µM; AML12 mouse hepatocyte viability, ATP luminescence; cells loaded with 100 µM oleic acid; 530 tested, under 10 active;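 active means cytotoxicity above 50% in each of four replicates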;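 further: compound exposure lasted overnight at 37 °C before the ATP read; 0% = DMSO-treated cells and 100% = wells with no cells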
# The depositor's hits bear a star; nt = no result given.
SMILES,proCasp7 act,proCasp3 act,JMJD2C inh,GRK2 inh,VLA-4 inh,Lipid droplet,Lipid drop inh,AML12 tox img,AML12 tox conf
CCOc1ccc(CCNC(=O)C2CC=CCC2C(=O)OC(C)C)cc1OCC (stereo unspecified),-5.6,4.9,-1.3,0.0,23.6,114.2*,106.5*,0.382,13.0
CCc1ccc(NC(=O)C2C3CCC(O3)C2C(=O)O)cc1 (stereo unspecified),-5.2,-0.2,8.1,2.0,11.6,-3.8,nt,nt,nt
CCOc1ccc(CCNC(=O)CCS(=O)(=O)c2ccc(OC)cc2)cc1OCC,-2.5,4.0,7.7,16.0,6.2,84.3*,97.2*,-0.439,10.3
CCc1ccc(NC(=S)N2CCCCCCC2)cc1,7.8,1.0,-0.7,1.0,-0.5,3.5,nt,nt,nt
CS(=O)(=O)N(CC(=O)Nc1ccc2c(c1)OCO2)Cc1ccccc1,13.6,-3.8,5.8,1.0,17.8,53.5*,69.3,-0.961,7.2
CC(C)(C)NNC(=S)Nc1cccc(C(F)(F)F)c1,-6.9,-15.0,54.2*,0.0,10.2,11.8,nt,nt,nt
CCS(=O)(=O)c1ncc(Cl)c(C(=O)Nc2ccc(S(=O)(=O)N3CCC(C)CC3)cc2)n1,3.0,-4.1,-3.9,0.0,33.2,-2.1,nt,nt,nt
COc1cc(OC)nc(/N=C/N(C)C)n1,nt,nt,nt,nt,nt,18.6,nt,nt,nt
CC(CNC(=O)COC(=O)c1ccco1)c1ccccc1 (stereo unspecified),-6.8,-3.6,-13.5,2.0,1.9,nt,nt,nt,nt
CCOc1ccc(CCNC(=O)c2cc3sc(Cl)cc3n2C)cc1OCC,3.2,0.9,-47.5,1.0,9.8,88.9*,106.8*,0.666,4.5
O=C(N/N=C/c1cn(-c2ccccc2)nc1-c1cc2ccccc2o1)c1ccccc1Br,1.9,-6.1,-4.6,1.0,16.4,102.4*,105.3*,1.14,14.8
CCNC(=O)N1CCN(C(=O)NCC)CC1,4.9,-6.8,2.1,0.0,6.5,-0.3,nt,nt,nt
COC(=O)c1ccccc1NC(=O)Cn1cnc([N+](=O)[O-])c1,-11.4,3.6,21.0,1.0,0.0,nt,nt,nt,nt
O=C1CC(C(=O)O)(c2ccccc2)c2cccc(F)c21 (stereo unspecified),-5.1,7.3,-14.3,1.0,0.9,1.6,nt,nt,nt
CCOc1ccc(CCNC(=O)c2cc(C)nc3ccccc23)cc1OCC,10.5,-2.4,4.6,9.0,19.2,62.2*,70.8*,0.0409,17.1
CCC(NC(=O)c1cc(COc2cncc(Cl)c2)on1)c1ccncc1 (stereo unspecified),7.0,3.0,5.0,2.0,5.9,65.1*,11.5,-0.576,nt
O=C(Nc1ccc([N+](=O)[O-])cn1)c1cc(-c2cccc(Br)c2)nc2ccccc12,-3.5,2.6,6.9,0.0,5.8,63.6*,64.2*,-0.171,10.1
